Measurements collected from several papers.
Protocols differ between the studies behind these lines.
ALK: ALK tyrosine kinase receptor (ALK, Homo sapiens, UniProt Q9UM73)
ALK C1156Y: ALK tyrosine kinase receptor (ALK, Homo sapiens, UniProt Q9UM73, C1156Y)
ALK L1196M: ALK tyrosine kinase receptor (ALK, Homo sapiens, UniProt Q9UM73, L1196M)

| SMILES | target | test | conditions | endpoint | result |
| --- | --- | --- | --- | --- | --- |
| O=C(Nc1cnn(-c2csc(C(=O)NC3COC3)c2)c1)Nc1ccccc1Cl | ALK | enzyme activity, inhibitor | 5 µM | remaining activity | 101% |
| CS(=O)(=O)c1cc(C2(NC(=O)c3cncc4c3cnn4-c3ccc(F)cc3)CC2)ccn1 | ALK | cell-free assay, competition with immobilised ligand | 1 µM | remaining binding | 100% |
| O=C(CSc1nc2nccnc2c(=O)n1CCc1ccccc1)Nc1nccs1 | ALK | enzyme activity, inhibitor | 10 µM | inhibition | 11% |
| Nc1ncnc2occ(-c3ccc(NC(=O)Nc4cc(C(F)(F)F)ccc4F)cc3)c12 | ALK C1156Y | cell-free assay | 20 µM | remaining signal | 1.1% |
| COc1cc(-c2cn(C3CCc4c(F)cccc4N(CC(F)(F)F)C3=O)nn2)ccc1-n1cnc(C)c1 (stereo not shown) | ALK L1196M | cell-free assay, competition with immobilised ligand | 1 µM | remaining binding | 100% |
| CC/C(=N\NC(=O)NCc1cccc(O)c1)c1ccc(O)c(C)c1O | ALK tyrosine kinase receptor (ALK, Homo sapiens, UniProt Q9UM73, F1174L) | enzyme activity, inhibitor | 0.1 µM | inhibition | -0.9% |
| CNC(=O)c1cc2c(Oc3ccc(NC(=O)C4(C(=O)Nc5ccc(F)cc5)CC4)cc3)ccnc2cc1OC | ALK | enzyme activity, inhibitor, radiometric | 1 µM | inhibition | 81% |
| CN(C)c1ncnc(-c2ccc3nc(Nc4cc(CN5CCN(C(=O)CC(F)(F)F)CC5)ccn4)[nH]c3c2)c1Cl | ALK L1196M | cell-free assay, competition with immobilised ligand | 1 µM | remaining binding | 79% |
| CCN(CC)CCNC(=O)c1c(C)[nH]c(/C=C2\C(=O)Nc3ccc(F)cc32)c1C | ALK | cell-free assay | 0.5 µM | remaining signal | 16.6% |
| CN(CCCC(F)(F)F)c1nccc(-c2cnn3ncccc23)n1 | ALK C1156Y | binding | 1 µM | remaining binding | 100% |
| CNCc1ccc(-c2cc(-c3nc(-c4ccc(S(=O)(=O)C(C)C)cc4)cnc3N)on2)cc1 | ALK | enzyme activity, inhibitor | 2 µM | inhibition | 4% |
| COc1cc(Cl)c(C(=O)N[C@@H](CN[C@H]2CC[C@@H](N)CC2)Cc2ccc(C#N)cc2)cc1-c1ccc(CN[C@H](C)c2ccc(C)cc2)o1 | ALK | enzyme activity, inhibitor | 1 µM | remaining activity | 96% |
| CCN(CC)CCNC(=O)c1c(C)[nH]c(/C=C2\C(=O)Nc3ccc(F)cc32)c1C | ALK | enzyme activity, inhibitor | 0.1 µM | remaining activity | 73% |
| O=C(O)c1cc(-c2ccc(C3CCNCC3)cc2)c2ccc(-c3ccc(C(F)(F)F)cc3)cc2c1 | ALK | cell-free assay, competition with immobilised ligand | 1 µM | remaining binding | 100% |
| Cc1ccc(Nc2nccc(N(C)c3ccc4c(C)n(C)nc4c3)n2)cc1S(N)(=O)=O | ALK | enzyme activity, inhibitor | 0.3 µM | inhibition | 1% |
| COc1ccc2cc(OCC3(C(=O)O)CN(C(=O)c4ccc(F)cc4)C3)ccc2c1 | ALK L1196M | cell-free assay, competition with immobilised ligand | 1 µM | remaining binding | 100% |
| C[C@@H]1CCN(c2nccc(-c3cnn4ncccc34)n2)C1 | ALK | binding | 1 µM | remaining binding | 81% |
| Oc1ccc(-c2nc(-c3ccncc3)c(-c3ccc(F)cc3)[nH]2)cc1 | ALK | cell-free assay | 0.5 µM | remaining signal | 104% |
| CNC(=O)Nc1ccc2c(c1)[C@@]1(CC2)OC(=O)N(CC(=O)N(Cc2ccc(F)cc2)[C@@H](C)C(F)(F)F)C1=O | ALK | cell-free assay, competition with immobilised ligand | 1 µM | remaining binding | 77% |
| Cc1ccc(C(=O)Nc2ccc(CN3CCN(C)CC3)c(C(F)(F)F)c2)cc1C#Cc1cnc2cccnn12 | ALK | cell-free assay | 23.5 nM | remaining signal | 81% |
| O=C(NCCCC1CCCCC1)c1ccc(CNC(=O)c2cnn(-c3ccccc3)c2C(F)(F)F)cc1 | ALK L1196M | cell-free assay, competition with immobilised ligand | 0.1 µM | remaining binding | 100% |
| CN(c1nccc(-c2cnn3ncccc23)n1)C1CC1 | ALK | binding | 1 µM | remaining binding | 100% |
